ChEMBL document CHEMBL1156417, “Transferable resistance to aminoglycosides by methylation of G1405 in 16S rRNA and to hydrophilic fluoroquinolones by QepA-mediated efflux in Escherichia coli” (2007)
In brackets after ≈: the same amount, converted by molar mass.

Legend:
Assay type in all cases: functional
[1] = system: Escherichia coli; test: Antibacterial activity against Escherichia coli C600Rif by Etest
Summary of the method: (§1)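 MIC read by Etest on Mueller-Hinton agar after 24 h incubation. Strains were grown in brain heart infusion broth or on agar at 37°C. C600Rif served as the conjugation recipient and TOP10 as the transformation recipient.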

[2] = system: Escherichia coli; test: Antibacterial activity against Escherichia coli C600Rif in presence of 50 ug/ml efflux pump inhibitor phenyl-arginine-beta-naphthylamide by Etest
[3] = system: Escherichia coli; test: Antibacterial activity against Escherichia coli C600Rif in presence of 40 ug/ml efflux pump inhibitor 1-(1-naphthylmethyl)-piperazine by Etest
[4] = system: Escherichia coli; test: Antibacterial activity against Escherichia coli C600Rif containing pIP1206 plasmid by Etest; summary of the method: as §1
[5] = system: Escherichia coli; test: Antibacterial activity against Escherichia coli TOP10 containing pIP1206 plasmid in presence of 50 ug/ml efflux pump inhibitor phenyl-arginine-beta-naphthylamide by Etest
[6] = system: Escherichia coli; test: Antibacterial activity against Escherichia coli TOP10 containing pIP1206 plasmid in presence of 40 ug/ml efflux pump inhibitor 1-(1-naphthylmethyl)-piperazine by Etest
[7] = system: Escherichia coli; test: Antibacterial activity against Escherichia coli TOP10 in presence of 50 ug/ml efflux pump inhibitor phenyl-arginine-beta-naphthylamide by Etest
[8] = system: Escherichia coli; test: microbe, parasite or virus in culture
[9] = system: Escherichia coli; test: Antibacterial activity against Escherichia coli TOP10 containing pIP1206 plasmid by Etest; summary of the method: as §1
[10] = system: Escherichia coli; test: Antibacterial activity against Escherichia coli C600Rif containing pIP1206 plasmid in presence of 50 ug/ml efflux pump inhibitor phenyl-arginine-beta-naphthylamide by Etest
[11] = system: Escherichia coli; test: Antibacterial activity against Escherichia coli TOP10 by Etest; summary of the method: as §1
[12] = system: Escherichia coli; test: Antibacterial activity against Escherichia coli TOP10 containing pAT851 in presence of 40 ug/ml efflux pump inhibitor 1-(1-naphthylmethyl)-piperazine by Etest
[13] = system: Escherichia coli; test: Antibacterial activity against Escherichia coli TOP10 containing pAT851 in presence of 50 ug/ml efflux pump inhibitor phenyl-arginine-beta-naphthylamide by Etest
[14] = system: Escherichia coli; test: Antibacterial activity against Escherichia coli TOP10 containing pAT851 plasmid by Etest; summary of the method: as §1
[15] = system: Escherichia coli; test: Antibacterial activity against Escherichia coli TOP10 in presence of 40 ug/ml efflux pump inhibitor 1-(1-naphthylmethyl)-piperazine by Etest
[16] = system: Escherichia coli; test: Antibacterial activity against Escherichia coli 1540 isolate by […]
Summary of the method: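 Disk diffusion on Mueller-Hinton agar following Comité de l'Antibiogramme de la Société Française de Microbiologie standards; clinical isolate from Belgian hospital screening; strains grown in brain heart infusion broth or agar at 37°C.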

For `CCn1cc(C(=O)O)c(=O)c2cc(F)c(N3CCNCC3)cc21` [NORFLOXACIN], the MIC [1] was 0.064 µg/mL (≈ 0.2 µM), the MIC [2] was 0.032 µg/mL and the MIC [3] was 0.047 µg/mL. For the same molecule, the MIC [4] was 1.5 µg/mL (≈ 4.7 µM), the MIC [5] was 0.016 µg/mL and the MIC [6] was 0.016 µg/mL. It also gave an MIC [7] of 0.016 µg/mL, an MIC [8] of 0.064 µg/mL (≈ 0.2 µM) and an MIC [9] of 0.38 µg/mL (≈ 1.19 µM). The MIC [10] was 0.047 µg/mL, the MIC [11] was 0.032 µg/mL (≈ 0.1 µM) and the MIC [12] was 0.016 µg/mL. For the same molecule, the MIC [13] was 0.016 µg/mL, the MIC [14] was 0.19 µg/mL (≈ 0.595 µM) and the MIC [15] was 0.016 µg/mL.

For `CCn1cc(C(=O)O)c(=O)c2cc(F)c(N3CCN(C)CC3)cc21` [PEFLOXACIN], the MIC [1] was 0.094 µg/mL (≈ 0.282 µM), the MIC [4] was 0.094 µg/mL (≈ 0.282 µM) and the MIC [9] was 0.023 µg/mL (≈ 0.069 µM).

`CCN[C@@H]1C[C@H](N)[C@@H](O[C@H]2OC(CN)=CC[C@H]2N)[C@H](O)[C@H]1O[C@H]1OC[C@](C)(O)[C@H](NC)[C@H]1O` [NETILMICIN] was tested, and the MIC [16] was > 512 µg/mL.

For `CC[n+]1c(-c2ccccc2)c2cc(N)ccc2c2ccc(N)cc21.[Br-]` [HOMIDIUM BROMIDE], the MIC [1] was 128 µg/mL, the MIC [2] was 128 µg/mL and the MIC [3] was 64 µg/mL. It also gave an MIC [4] of 128 µg/mL, an MIC [5] of 64 µg/mL and an MIC [6] of 64 µg/mL. For the same molecule, the MIC [7] was 64 µg/mL, the MIC [8] was 64 µg/mL and the MIC [9] was 128 µg/mL. The MIC [10] was 64 µg/mL, the MIC [11] was 128 µg/mL and the MIC [12] was 64 µg/mL. The MIC [13] was 128 µg/mL, the MIC [14] was 128 µg/mL and the MIC [15] was 64 µg/mL.

`CCn1cc(C(=O)O)c(=O)c2ccc(C)nc21` [NALIDIXIC ACID] gave an MIC [1] of 2 µg/mL (≈ 8.61 µM), an MIC [2] of 1.5 µg/mL and an MIC [3] of 1.5 µg/mL. It also gave an MIC [4] of 2 µg/mL (≈ 8.61 µM), an MIC [5] of 1 µg/mL and an MIC [6] of 1 µg/mL. The MIC [7] was 1 µg/mL, the MIC [8] was 1.5 µg/mL (≈ 6.46 µM) and the MIC [9] was 1.5 µg/mL (≈ 6.46 µM). It also gave an MIC [10] of 1.5 µg/mL, an MIC [11] of 1.5 µg/mL (≈ 6.46 µM) and an MIC [12] of 1 µg/mL. It also gave an MIC [13] of 1 µg/mL, an MIC [14] of 1.5 µg/mL (≈ 6.46 µM) and an MIC [15] of 1 µg/mL.

`C[C@H]1COc2c(N3CCN(C)CC3)c(F)cc3c(=O)c(C(=O)O)cn1c23.C[C@H]1COc2c(N3CCN(C)CC3)c(F)cc3c(=O)c(C(=O)O)cn1c23.O` [LEVOFLOXACIN] showed an MIC [1] of 0.032 µg/mL, an MIC [4] of 0.032 µg/mL and an MIC [9] of 0.006 µg/mL. For the same molecule, the MIC [11] was 0.006 µg/mL.

In the case of `CC1(C)S[C@@H]2[C@H](NC(=O)[C@H](N)c3ccccc3)C(=O)N2[C@H]1C(=O)O` [AMPICILLIN], the MIC [16] is reported as > 256 µg/mL.

With `NC[C@H]1O[C@H](O[C@H]2[C@H](O)[C@@H](O[C@H]3O[C@H](CO)[C@@H](O)[C@H](N)[C@H]3O)[C@H](N)C[C@@H]2N)[C@H](O)[C@@H](O)[C@@H]1O` [KANAMYCIN] the MIC [16] was > 512 µg/mL.

`CO/N=C(\C(=O)N[C@@H]1C(=O)N2C(C(=O)O)=C(COC(C)=O)CS[C@H]12)c1csc(N)n1` [CEFOTAXIME] gave an MIC [16] of 32 µg/mL (≈ 70.3 µM).

For `O=C(N[C@H](CO)[C@H](O)c1ccc([N+](=O)[O-])cc1)C(Cl)Cl` [CHLORAMPHENICOL], the MIC [16] was > 256 µg/mL.

For `COc1c(N2CCNC(C)C2)c(F)cc2c(=O)c(C(=O)O)cn(C3CC3)c12` (centres undefined) [GATIFLOXACIN], the MIC [1] was 0.023 µg/mL (≈ 0.0613 µM), the MIC [2] was 0.016 µg/mL and the MIC [3] was 0.016 µg/mL. The MIC [4] was 0.032 µg/mL (≈ 0.0852 µM), the MIC [5] was 0.002 µg/mL and the MIC [6] was 0.002 µg/mL. The MIC [7] was 0.002 µg/mL, the MIC [8] was 0.016 µg/mL (≈ 0.0426 µM) and the MIC [9] was 0.003 µg/mL (≈ 0.00799 µM). The MIC [10] was 0.012 µg/mL, the MIC [11] was 0.003 µg/mL (≈ 0.00799 µM) and the MIC [12] was 0.002 µg/mL. The MIC [13] was 0.002 µg/mL, the MIC [14] was 0.003 µg/mL (≈ 0.00799 µM) and the MIC [15] was 0.002 µg/mL.

Work on `CN(C)c1ccc(O)c2c1C[C@H]1C[C@H]3[C@H](N(C)C)C(O)=C(C(N)=O)C(=O)[C@@]3(O)C(O)=C1C2=O` [MINOCYCLINE] yielded an MIC [16] of 16 µg/mL (≈ 35 µM).

`NCC[C@H](O)C(=O)N[C@@H]1C[C@H](N)[C@@H](O[C@H]2O[C@H](CN)[C@@H](O)[C@H](O)[C@H]2O)[C@H](O)[C@H]1O[C@H]1O[C@H](CO)[C@@H](O)[C@H](N)[C@H]1O` [AMIKACIN] was tested, and the MIC [16] was > 512 µg/mL.

`NC[C@H]1O[C@H](O[C@H]2[C@H](O)[C@@H](O[C@H]3O[C@H](CO)[C@@H](O)[C@H](N)[C@H]3O)[C@H](N)C[C@@H]2N)[C@H](N)C[C@@H]1O` [TOBRAMYCIN] was tested, and the MIC [16] was > 512 µg/mL.

For `CN(C)[C@@H]1C(O)=C(C(N)=O)C(=O)[C@@]2(O)C(O)=C3C(=O)c4c(O)cccc4[C@@](C)(O)[C@H]3C[C@@H]12` [TETRACYCLINE], the MIC [16] was > 256 µg/mL.

Molecule `COc1c(N2C[C@@H]3CCCN[C@@H]3C2)c(F)cc2c(=O)c(C(=O)O)cn(C3CC3)c12` [MOXIFLOXACIN] has an MIC [1] of 0.064 µg/mL (≈ 0.159 µM), an MIC [2] of 0.032 µg/mL and an MIC [3] of 0.032 µg/mL. For the same molecule, the MIC [4] was 0.094 µg/mL (≈ 0.234 µM), the MIC [5] was 0.002 µg/mL and the MIC [6] was 0.002 µg/mL. The MIC [7] was 0.002 µg/mL, the MIC [8] was 0.032 µg/mL (≈ 0.0797 µM) and the MIC [9] was 0.006 µg/mL (≈ 0.0149 µM). It also gave an MIC [10] of 0.006 µg/mL, an MIC [11] of 0.004 µg/mL (≈ 0.00996 µM) and an MIC [12] of 0.002 µg/mL. The MIC [13] was 0.002 µg/mL, the MIC [14] was 0.004 µg/mL (≈ 0.00996 µM) and the MIC [15] was 0.002 µg/mL.

`O=C(O)c1cn(C2CC2)c2cc(N3CCNCC3)c(F)cc2c1=O` [CIPROFLOXACIN] was tested, and the MIC [1] was 0.023 µg/mL (≈ 0.0694 µM), the MIC [9] was 0.023 µg/mL (≈ 0.0694 µM) and the MIC [16] was > 32 µg/mL.
